Lmaj promast: Leishmania major promastigote growth inhibition, primary screen; Leishmania major promastigotes, resazurin fluorescence viability; inhibition, % at 10 µM; 200,000 compounds, 9% hits; in the data active = inhibition above about 50%;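 also: promastigotes grown with compound for 44 hours at 28 °C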
bCat nuc transl: modulators of beta-catenin nuclear translocation, primary screen, imaging, HeLa cells, immunofluorescence, high-content. nuclear translocation activity, % at 5 µM. 190,000 compounds, 0.3% hits;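 active = nuclear translocation activity above 50% at 5 µM, with a well cell count of 50 or more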;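 also: per-cell ratio of nuclear to cytoplasmic median beta-catenin stain intensity; plate controls were DMSO negative control for no effect and GSK-3 inhibitor IX positive control for full effect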
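test system = HeLa cells, endogenous beta-catenin | dosing = single 5 µM dose plus 0.02–20 µM confirmation series | times = compound treatment 24 h, 37°C, 5% CO2 | technique = beta-catenin immunofluorescence imaging with DAPI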
Dynein cargo inh: inhibitors of GR-EGFP nuclear translocation, primary screen, dynein cargo transport inhibitor project, imaging, high-content, 3617.4 mouse cells | test concentration mostly 20 µM; stimulated with dexamethasone, 1 µM; active compounds read low | z-score, hits read low | 220,000 compounds, 0.47% hits | AID 1381, 2008;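 active = plate z-score of nuclear minus cytoplasmic receptor signal below a set negative limit, without overly bright fluorescence or cell loss, cut at about -3.5 in these data, passing the limit was not always enough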;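 also: z-score of nuclear minus cytoplasmic ring GR-EGFP intensity difference per well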
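Buffer or medium: tet-free, stripped-serum medium; reagent: dexamethasone at 1.0 µM final, 30 min; incubation: 48 h induction, 1 h compound, 30 min dex at 37 °C; measured by: formaldehyde fixation, Hoechst nuclear stain, 10x automated fluorescence imaging; read-out: nuclear-to-cytoplasmic GR-EGFP distribution per well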
HSV augment: enhancers of HSV replication in host cells, fold increase, host cell viability; HSV replication augmentation in cells; maximum fold increase; 220,000 compounds, 0.005% hits; AID 1956, 2009; in the data active = maximum fold increase above about 1.5; tested in PC3 cells
MT stabilizer: microtubule stabilizers in HeLa cells, primary screen, imaging, high-content imaging; 200,000 compounds, 0.83% hits; AID 2205, 2009; % tubulin-high responders, % at 10 µM; HeLa tubulin immunostaining HCS, 24 h; share of cells brighter than vehicle mean+2SD;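 active = plate Z-score above 3 for both tubulin-high and condensed-nucleus cell shares, with cell loss under 80%, at 10 µM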;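 also: anti alpha tubulin signal scored within the nucleus-defined area of each cell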
Lmaj promast 1uM: Leishmania major promastigote growth inhibition, confirmation, 1 µM repeat of primary hits. shares compounds with Lmaj promast. L. major promastigote growth, resazurin fluorescence, 48 h. inhibition, % at 1 µM. 1,100 compounds, 13% hits. AID 1258, 2008;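 active = inhibition above about 50% in both repeat tests, limit read from the data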
Numbers without * were called inactive; i = inactive; nt = no result given. In the library only some 8.9% were active in any assay of this set; here they are far more common.

SMILES | Lmaj promast | bCat nuc transl | Dynein cargo inh | HSV augment | MT stabilizer | others
COC(=O)c1ccccc1NC(=O)Nc1ccc(Cl)cn1 | -4 | 0 | -3 | i | 3
CC(C)Oc1cccc(C(=O)C2CCCN(Cc3ccc4nonc4c3)C2)c1 (stereo unspecified) | 83* | 0 | 0.03 | i | 4
CC(C)(C)c1ccc(C(=O)NCCCN2CCN(CCCNC(=O)c3ccc(C(C)(C)C)cc3)CC2)cc1 | 100* | -4 | -0.36 | i | 3 | Lmaj promast 1uM=-8
Cc1ccc(C2N3CC4([N+](=O)[O-])CN2CC([N+](=O)[O-])(C3)C4(C)C)cc1 (stereo unspecified) | 65* | 2 | 0.33 | i | 4 | Lmaj promast 1uM=3
O=C1C(=O)c2c(C(=O)c3ccccc3)coc2-c2ccccc21 | 100* | nt | 1.1 | i | 4 | Lmaj promast 1uM=61*
CCCCCCCCC[n+]1cccc2c3ccccc3ccc21 | 101* | 3 | 1.4 | i | 2 | Lmaj promast 1uM=101*
O=C(c1ccc(CS(=O)(=O)c2c(Cl)cccc2Cl)o1)N1CCN(c2ccccn2)CC1 | 3 | nt | -0.045 | i | 3
Cc1c(C(=O)NCC2COc3ccccc3O2)oc2ccc(S(=O)(=O)N3CC(C)CC(C)C3)cc12 (stereo unspecified) | 59* | -1 | -0.12 | i | 1 | Lmaj promast 1uM=6
CN1CCN(c2nc(N3CCN(c4ccccc4)CC3)ncc2F)CC1 | 65* | -1 | 0.11 | i | 4 | Lmaj promast 1uM=-11
CCNC(=S)N(Cc1cc2cc(C)ccc2[nH]c1=O)C1CCCC1 | 36 | 1 | -0.5 | nt | 3
COc1ccc(N(CC(=O)Nc2cccc(N(C)S(C)(=O)=O)c2)S(=O)(=O)c2ccccc2)cc1Cl | 56* | -4 | 1.3 | i | 5 | Lmaj promast 1uM=-6
CCOc1ccccc1CN1CCN(C2CCOCC2)CC1CCO (stereo unspecified) | 0 | 2 | 1.2 | i | 2
C=CCNC(=O)/C=C/c1cccs1 | -8 | -1 | 1.2 | i | 3
Nc1cc(=O)[nH]c(SCC(=O)Nc2cc(S(=O)(=O)N3CCOCC3)ccc2Cl)n1 | -13 | 1 | -0.35 | i | 2
O=C1c2ccccc2C(=O)N1CCCON1C(=O)c2ccccc2C1=O | 50* | -4 | 0.74 | i | 2
Cc1ccc(/C=C\c2nccc3c2[nH]c2ccccc23)cc1 | 68* | 0 | -0.37 | i | 2 | Lmaj promast 1uM=21
COc1ccc(Cn2cnc3c(N)c(C)c(C)cc32)cc1 | 16 | 2 | 0.4 | i | 2
O=C(NNc1nc2cc3c(cc2s1)OCO3)c1ccccc1 | 15 | -1 | 1.1 | nt | 4
CCOc1cc(C2C(C#N)=C(N)Oc3n[nH]c(CC)c32)ccc1OCCN1CCOCC1 (stereo unspecified) | 8 | -2 | 0.21 | i | 3
CCc1cc2c(nc1CC)CCN(CC/C(C)=N/O[C@@H](C)c1cc(-c3c(C)cc(C)cc3C)no1)C2 | 92* | -4 | 2.1 | nt | 5 | Lmaj promast 1uM=-15
Cc1ccc2[nH]c3c(c2c1)CCc1cn[nH]c1-3 | 52* | 5 | 2.6 | nt | 3 | Lmaj promast 1uM=-8
Cc1ccc(S(=O)(=O)NC(C)(C)CSc2nnc(Nc3ccccc3)s2)cc1 | 100* | -3 | -0.43 | i | 2 | Lmaj promast 1uM=-6
Cc1cccc(NC(=O)c2sccc2-n2cccc2)c1C | 7 | -3 | 0.89 | i | 3
CC(c1ccccc1C(O)(c1ccccc1)c1ccccc1)N(C)C (stereo unspecified) | 99* | -2 | 0.29 | i | 3 | Lmaj promast 1uM=26
Nc1ccc(N(c2ccccc2)c2ccc(N)cc2)cc1 | 100* | 0 | -0.17 | i | 4
SMILES | Lmaj promast | bCat nuc transl | Dynein cargo inh | HSV augment | MT stabilizer | others
Cc1ccc2cc(C)c(Sc3nnnn3-c3ccccc3)nc2c1 | 60* | nt | 0.49 | i | 3 | Lmaj promast 1uM=-18
COc1cc(C2C(C#N)=C(N)Oc3c2ccc2ccccc32)ccc1OCC(=O)Nc1ccccc1C (stereo unspecified) | 23 | 3 | -0.61 | i | 5
CC1=Nc2cccc3cccc(c23)N1C | 85* | 3 | 1.9 | i | 6 | Lmaj promast 1uM=-18
COC(=O)CN1C(c2cccc(Cl)c2)=Nc2ccc(Cl)cc2C1c1ccccc1 (stereo unspecified) | 60* | 2 | -0.7 | i | 8 | Lmaj promast 1uM=29
Cc1cn2nc(N)c3ccccc3c2n1 | -3 | 0 | 2 | i | 4
Cc1ccc(S(=O)(=O)NC(C)C(=O)Nc2cccc([N+](=O)[O-])c2)cc1 (stereo unspecified) | 10 | -4 | -0.057 | i | 3
O=C(CCCc1ccccc1)Nc1nnc(C(F)(F)F)s1 | -2 | -1 | -0.71 | i | 3
COc1ccc(/C=N/NC(=O)c2nc(Cl)c(Cl)c(N)c2Cl)cc1COc1ccccc1F | 0 | 1 | 0.3 | i | 8
O=C(Nc1ccc(N2CCN(C(=O)c3ccco3)CC2)cc1)c1ccco1 | -6 | 0 | 0.76 | i | 2
Cc1ccc(Nc2nc(CSc3nnc(-c4ccncc4)n3C)cs2)cc1 | 2 | 0 | 0.14 | i | 2
COC(=O)[C@H](CCSC)NC(=O)Nc1cc(OC)cc(OC)c1 | nt | 0 | -0.32 | i | nt
CC(=O)Nc1ccc(-c2csc(NC(=O)C3CCN(S(=O)(=O)c4cccs4)CC3)n2)cc1 | 70* | nt | -0.2 | i | 3 | Lmaj promast 1uM=-1
Cc1cc(C)c(C#N)c(SCC(=O)c2ccccc2)n1 | 100* | 0 | 0.12 | i | 3 | Lmaj promast 1uM=40
COc1ccc(NC(=O)c2cccc(N3C(=O)NC4CC3(C)Oc3ccccc34)c2)cc1 (stereo unspecified) | 100* | nt | -0.34 | i | 1 | Lmaj promast 1uM=0
COc1ccc(/C=N/NC(=O)c2nn(-c3ccc(C)c(C)c3)c(=O)c3ccccc23)cc1 | 28 | -2 | 1.5 | i | 1
O=C(NNc1cccc(Cl)n1)Nc1ccccc1 | 39 | nt | -0.18 | i | 2
Cc1c(Cl)cccc1N/C(SCC(=O)N1CCCCCC1)=C(/C#N)c1nc2ccccc2s1 | 100* | 6 | -0.0091 | i | 11 | Lmaj promast 1uM=19
CCN(CCn1cccn1)C(=O)CC1C(=O)NCCN1CC1CCCCC1 (stereo unspecified) | -5 | 0 | -0.059 | i | 4
CCOC(=O)COc1cccc2c(=O)n(CC(N)=O)ccc12 | nt | 1 | -0.064 | i | nt
CCOc1ccc(S(=O)(=O)NC(C)(C)C)cc1-c1nc2c(C(C)(C)C)nn(C)c2c(=O)[nH]1 | 71* | -6 | -0.5 | i | 6 | Lmaj promast 1uM=4
Cc1ccc(-n2c(C)cc(C(=O)CN3CCOCC3)c2C)cc1C | 57* | 2 | 0.41 | i | 3
CCCCSc1nc(SCC(=O)NCc2ccco2)c2c3c(sc2n1)COC(C)(CC)C3 (stereo unspecified) | -4 | 3 | 0.41 | i | 3
COc1ccc(/C=N/Nc2cc(N3CCCC3)nc(N3CCCC3)n2)cc1 | 95* | 0 | -0.7 | i | 2

Screening data deposited in PubChem BioAssay by several laboratories.
